Reference: ChEMBL document CHEMBL4428066, “Small Molecule Reversible Inhibitors of Bruton's Tyrosine Kinase (BTK): Structure-Activity Relationships Leading to the Identification of 7-(2-Hydroxypropan-2-yl)-4-[2-methyl-3-(4-oxo-3,4-dihydroquinazolin-3-yl)phenyl]-9H-carbazole-1-carboxamide (BMS-935177)” (J Med Chem, 2016)
Values after ≈ are worked out from the molar mass of the structure shown. Active and inactive are the calls of the source. The rule behind the calls is not given here.

What was measured:
Mus musculus [1] = assay: Antiarthritic activity in DBA/1 mouse model of collagen-induced arthritis inflammation assessed as presence of smooth bone surface at 20 mg/kg, po dosed daily beginning on day of primary immunization by microcomputed tomography imaging analysis; type: functional, organism-based
[2] = Plasma clearance in Beagle dog at 2 mg/kg, iv through bolus administration after 0.167 to 48 hrs by LC/MS/MS analysis; type: ADME, organism-based, Canis lupus familiaris
[3] = Aqueous solubility of the compound; type: physicochemical; conditions: aqueous medium
Mus musculus [4] = assay: Antiarthritic activity in Balb/C mouse model of anti-collagen antibody-induced arthritis assessed as reduction in paw clinical scores at dosed orally daily for 3 days followed by LPS challenge; type: functional, organism-based
[5] = Solubility of the compound in fasted state simulated intestinal fluid; type: physicochemical
[6] = Oral bioavailability in cynomolgus monkey at 2 mg/kg after 0.25 to 48 hrs by LC/MS/MS analysis; type: ADME, organism-based, Macaca fascicularis; conditions: in vivo
Mus musculus [7] = assay: Antiarthritic activity in Balb/C mouse model of anti-collagen antibody-induced arthritis assessed as reduction in paw clinical scores at 30 mg/kg, po dosed daily for 3 days followed by LPS challenge; type: functional, organism-based
[8] = molecular target: Proto-oncogene tyrosine-protein kinase Src (Homo sapiens, UniProt P12931); assay: Inhibition of partial length human SRC expressed in bacterial system
[9] = molecular target: Proto-oncogene tyrosine-protein kinase receptor Ret (Homo sapiens, UniProt P07949); assay: Inhibition of partial length human RET expressed in bacterial system
[10] = Cmax in Sprague-Dawley rat plasma at 5 mg/kg, administered through oral gavage by LC/MS/MS analysis; type: ADME, organism-based; design: dose 5 mg/kg, route oral
[11] = Plasma clearance in cynomolgus monkey at 2 mg/kg, iv through bolus administration after 0.167 to 48 hrs by LC/MS/MS analysis; type: ADME, organism-based, Macaca fascicularis
[12] = molecular target: Receptor tyrosine-protein kinase erbB-4 (Homo sapiens, UniProt Q15303); assay: Inhibition of partial length human HER4 expressed in bacterial system
[13] = AUC (0 to 24 hrs) in Balb/C mouse at 10 mg/kg, po; type: ADME, organism-based; design: time < 24 hr, dose 10 mg/kg, route oral; conditions: in vivo
Procedure, shortened: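 Male Balb/C mice dosed orally once at 10 mg/kg in PEG300/TPGS/ethanol (90/5/5 v/v/v).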

[14] = Half life in cynomolgus monkey plasma at 2 mg/kg, iv through bolus administration after 0.167 to 48 hrs by LC/MS/MS analysis; type: ADME, organism-based, Macaca fascicularis
Cytochrome P450 2B6 = Cytochrome P450 2B6 (Homo sapiens, UniProt P20813); assay: Inhibition of human liver microsomes CYP2B6 after 30 mins in presence of NADPH; type: ADME
[15] = Half life in mouse plasma at 2 mg/kg, iv through bolus administration after 0.05 to 24 hrs by LC/MS/MS analysis; type: ADME, organism-based
[16] = Volume of distribution in steady state in Sprague-Dawley rat at 2 mg/kg, iv through bolus administration by LC/MS/MS analysis; type: ADME, organism-based; conditions: in vivo, read-out: Vdss
Mus musculus [17] = assay: Antiarthritic activity in DBA/1 mouse model of collagen-induced arthritis inflammation assessed as inhibition of inflammation dosed daily and orally beginning on day of primary immunization by H and E staining based microscopy; type: functional, organism-based
[18] = Tmax in mouse plasma at 5 mg/kg, administered through oral gavage after 0.25 to 24 hrs by LC/MS/MS analysis; type: ADME, organism-based
[19] = Tmax in cynomolgus monkey plasma at 2 mg/kg, administered through oral gavage after 0.25 to 48 hrs by LC/MS/MS analysis; type: ADME, organism-based, Macaca fascicularis
Mus musculus [20] = assay: Antiarthritic activity in DBA/1 mouse model of collagen-induced arthritis inflammation assessed as protection against woven porous bones dosed daily and orally beginning on day of primary immunization by microcomputed tomography imaging analysis; type: functional, organism-based
Mus musculus [21] = assay: Antiarthritic activity in DBA/1 mouse model of collagen-induced arthritis inflammation assessed as presence of presence of recognizable small individual bones at foot and ankle at 20 mg/kg, po dosed daily beginning on day of primary immunization by microcomputed tomography imaging analysis; type: functional, organism-based
[22] = Protein binding in human serum; type: ADME, cell-free; conditions: read-out: PB (converted)
[23] = Plasma clearance in mouse at 2 mg/kg, iv through bolus administration after 0.05 to 24 hrs by LC/MS/MS analysis; type: ADME, organism-based
[24] = Cmax in cynomolgus monkey plasma at 2 mg/kg, administered through oral gavage after 0.25 to 48 hrs by LC/MS/MS analysis; type: ADME, organism-based, Macaca fascicularis; design: dose 2 mg/kg, route oral
[25] = molecular target: Tyrosine-protein kinase ITK/TSK (Homo sapiens, UniProt Q08881); assay: Inhibition of partial length human ITK expressed in bacterial system
Cytochrome P450 2D6 = Cytochrome P450 2D6 (Homo sapiens, UniProt P10635); assay: Inhibition of human liver microsomes CYP2D6 after 30 mins in presence of NADPH; type: ADME
Mus musculus [26] = assay: Antiarthritic activity in DBA/1 mouse model of collagen-induced arthritis inflammation assessed as protection against bone mass loss dosed daily and orally beginning on day of primary immunization by microcomputed tomography imaging analysis; type: functional, organism-based
Mus musculus [27] = assay: Antiarthritic activity in DBA/1 mouse model of collagen-induced arthritis inflammation assessed reduction in incidence of clinically evident disease dosed daily and orally beginning on day of primary immunization; type: functional, organism-based
[28] = Oral bioavailability in Beagle dog at 2 mg/kg after 0.25 to 48 hrs by LC/MS/MS analysis; type: ADME, organism-based, Canis lupus familiaris; conditions: in vivo
[29] = AUC in cynomolgus monkey plasma at 2 mg/kg, administered through oral gavage after 0.25 to 48 hrs by LC/MS/MS analysis; type: ADME, organism-based, Macaca fascicularis; design: time upper 48 hr, dose 2 mg/kg, time lower 0.25 hr, route oral
[30] = molecular target: Tyrosine-protein kinase JAK2 (Homo sapiens, UniProt O60674); assay: Inhibition of partial length human JAK2 expressed in bacterial system
[31] = Cmax in mouse plasma at 5 mg/kg, administered through oral gavage after 0.25 to 24 hrs by LC/MS/MS analysis; type: ADME, organism-based; design: dose 5 mg/kg, route oral
Mus musculus [32] = assay: Decrease in anti-KLH IgM titers in chronic Balb/C mouse KLH antibody response model at 5 to 45 mg/kg, po qd administered through oral gavage after 14 days by ELISA; type: functional, organism-based
Procedure, shortened: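 Chronic KLH challenge model in mice with compound given by mouth. Anti-KLH IgM appears in the first week after challenge. Switching to IgG anti-KLH is evident by day 14.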

Mus musculus [33] = assay: Antiarthritic activity in DBA/1 mouse model of collagen-induced arthritis inflammation assessed reduction in disease severity dosed daily and orally beginning on day of primary immunization; type: functional, organism-based
[34] = Half life in Sprague-Dawley rat plasma at 2 mg/kg, iv through bolus administration by LC/MS/MS analysis; type: ADME, organism-based
[35] = molecular target: Tyrosine-protein kinase Blk (Homo sapiens, UniProt P51451); assay: Inhibition of BLK (unknown origin) expressed in bacterial system
[36] = molecular target: Tyrosine-protein kinase Lyn (Homo sapiens, UniProt P07948); assay: Inhibition of partial length human LYN expressed in bacterial system
[37] = Half life in Beagle dog plasma at 2 mg/kg, iv through bolus administration after 0.167 to 48 hrs by LC/MS/MS analysis; type: ADME, organism-based, Canis lupus familiaris

Chain of Tyrosine-protein kinase ITK/TSK (Q08881 whole entry): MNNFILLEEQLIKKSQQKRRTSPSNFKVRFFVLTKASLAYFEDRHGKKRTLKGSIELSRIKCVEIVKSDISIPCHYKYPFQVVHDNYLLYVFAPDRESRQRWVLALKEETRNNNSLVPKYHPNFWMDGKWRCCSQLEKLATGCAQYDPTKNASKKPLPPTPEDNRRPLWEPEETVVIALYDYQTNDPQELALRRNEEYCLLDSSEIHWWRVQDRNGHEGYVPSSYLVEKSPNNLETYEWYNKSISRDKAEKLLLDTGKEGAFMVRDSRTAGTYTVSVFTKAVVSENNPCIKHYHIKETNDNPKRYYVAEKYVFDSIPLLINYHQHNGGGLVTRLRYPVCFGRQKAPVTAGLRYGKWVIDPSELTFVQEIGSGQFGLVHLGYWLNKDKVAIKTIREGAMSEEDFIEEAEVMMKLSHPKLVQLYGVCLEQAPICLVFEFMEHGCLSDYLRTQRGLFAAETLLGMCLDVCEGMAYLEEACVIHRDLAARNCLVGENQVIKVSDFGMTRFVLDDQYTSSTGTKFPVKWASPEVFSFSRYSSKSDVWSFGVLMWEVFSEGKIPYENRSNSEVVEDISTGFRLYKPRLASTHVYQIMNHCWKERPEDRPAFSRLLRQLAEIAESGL
Chain of Tyrosine-protein kinase Lyn (P07948 whole entry): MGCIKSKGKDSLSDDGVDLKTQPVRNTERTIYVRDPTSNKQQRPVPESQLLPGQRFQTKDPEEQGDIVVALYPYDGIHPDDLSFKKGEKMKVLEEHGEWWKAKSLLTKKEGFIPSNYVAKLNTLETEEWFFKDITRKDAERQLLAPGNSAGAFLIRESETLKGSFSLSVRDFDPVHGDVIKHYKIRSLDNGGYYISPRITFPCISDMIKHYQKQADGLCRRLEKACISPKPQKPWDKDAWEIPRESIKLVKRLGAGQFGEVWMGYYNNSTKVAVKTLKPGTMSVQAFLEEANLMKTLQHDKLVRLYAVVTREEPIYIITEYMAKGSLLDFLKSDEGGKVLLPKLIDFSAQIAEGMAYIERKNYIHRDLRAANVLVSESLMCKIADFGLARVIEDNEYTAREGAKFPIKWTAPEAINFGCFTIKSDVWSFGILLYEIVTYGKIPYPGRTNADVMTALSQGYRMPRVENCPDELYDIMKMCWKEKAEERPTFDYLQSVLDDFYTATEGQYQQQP
Chain of Tyrosine-protein kinase JAK2 (O60674 whole entry): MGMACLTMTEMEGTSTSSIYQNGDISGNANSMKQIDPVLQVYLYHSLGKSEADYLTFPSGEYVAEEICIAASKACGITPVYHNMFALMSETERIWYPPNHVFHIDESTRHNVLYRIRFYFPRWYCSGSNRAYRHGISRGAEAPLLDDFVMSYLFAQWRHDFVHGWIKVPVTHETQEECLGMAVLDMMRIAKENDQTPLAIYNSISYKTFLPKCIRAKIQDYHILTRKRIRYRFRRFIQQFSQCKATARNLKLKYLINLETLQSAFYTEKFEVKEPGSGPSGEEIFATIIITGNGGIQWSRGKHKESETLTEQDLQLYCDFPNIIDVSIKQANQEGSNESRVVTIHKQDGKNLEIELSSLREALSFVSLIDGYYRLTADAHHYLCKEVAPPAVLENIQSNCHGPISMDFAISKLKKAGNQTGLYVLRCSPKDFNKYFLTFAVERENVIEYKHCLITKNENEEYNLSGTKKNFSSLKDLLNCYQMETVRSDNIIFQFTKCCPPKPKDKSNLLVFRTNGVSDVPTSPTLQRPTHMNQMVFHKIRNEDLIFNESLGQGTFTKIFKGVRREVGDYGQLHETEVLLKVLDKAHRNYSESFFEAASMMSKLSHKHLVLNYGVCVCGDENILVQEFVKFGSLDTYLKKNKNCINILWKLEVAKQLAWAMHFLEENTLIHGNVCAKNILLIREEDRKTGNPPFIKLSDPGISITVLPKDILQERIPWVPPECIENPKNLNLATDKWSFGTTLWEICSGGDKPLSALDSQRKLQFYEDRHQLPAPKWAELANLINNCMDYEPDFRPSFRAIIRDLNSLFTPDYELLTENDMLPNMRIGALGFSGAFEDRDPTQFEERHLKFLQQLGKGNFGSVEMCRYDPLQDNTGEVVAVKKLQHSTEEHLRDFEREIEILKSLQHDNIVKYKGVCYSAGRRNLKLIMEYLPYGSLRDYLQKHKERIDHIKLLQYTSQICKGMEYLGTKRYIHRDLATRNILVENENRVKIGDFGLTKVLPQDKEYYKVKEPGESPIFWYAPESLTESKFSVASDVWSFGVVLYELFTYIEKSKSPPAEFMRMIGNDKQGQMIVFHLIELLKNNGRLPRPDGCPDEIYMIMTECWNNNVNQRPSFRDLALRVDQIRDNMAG
Chain of Proto-oncogene tyrosine-protein kinase receptor Ret (P07949 whole entry): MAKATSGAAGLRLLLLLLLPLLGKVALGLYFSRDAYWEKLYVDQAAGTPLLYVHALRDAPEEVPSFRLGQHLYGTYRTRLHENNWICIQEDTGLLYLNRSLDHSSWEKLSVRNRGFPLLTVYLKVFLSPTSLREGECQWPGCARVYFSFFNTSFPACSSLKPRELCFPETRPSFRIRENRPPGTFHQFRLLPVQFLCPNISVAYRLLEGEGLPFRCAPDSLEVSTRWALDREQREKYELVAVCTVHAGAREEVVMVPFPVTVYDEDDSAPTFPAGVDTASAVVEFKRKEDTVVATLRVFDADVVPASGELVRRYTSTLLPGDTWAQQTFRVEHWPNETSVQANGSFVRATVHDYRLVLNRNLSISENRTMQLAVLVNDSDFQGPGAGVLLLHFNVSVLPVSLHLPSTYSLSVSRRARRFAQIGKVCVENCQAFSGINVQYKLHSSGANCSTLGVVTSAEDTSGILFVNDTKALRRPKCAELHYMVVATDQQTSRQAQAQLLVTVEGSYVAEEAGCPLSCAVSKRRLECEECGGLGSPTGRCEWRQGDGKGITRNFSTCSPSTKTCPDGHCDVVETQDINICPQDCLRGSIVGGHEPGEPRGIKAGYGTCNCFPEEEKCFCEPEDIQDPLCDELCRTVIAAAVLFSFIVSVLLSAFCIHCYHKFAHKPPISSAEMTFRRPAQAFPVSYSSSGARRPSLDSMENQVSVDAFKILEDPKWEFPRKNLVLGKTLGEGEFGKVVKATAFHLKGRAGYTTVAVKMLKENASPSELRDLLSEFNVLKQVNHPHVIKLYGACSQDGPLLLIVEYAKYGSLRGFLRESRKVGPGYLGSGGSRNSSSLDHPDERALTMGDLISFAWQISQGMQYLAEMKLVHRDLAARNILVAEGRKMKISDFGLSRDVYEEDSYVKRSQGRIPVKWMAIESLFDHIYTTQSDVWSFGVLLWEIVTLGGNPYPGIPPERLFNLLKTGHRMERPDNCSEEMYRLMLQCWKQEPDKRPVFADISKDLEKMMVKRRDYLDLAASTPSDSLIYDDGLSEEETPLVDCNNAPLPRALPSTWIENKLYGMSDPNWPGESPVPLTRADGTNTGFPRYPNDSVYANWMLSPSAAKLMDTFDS
Chain of Receptor tyrosine-protein kinase erbB-4 (Q15303 whole entry): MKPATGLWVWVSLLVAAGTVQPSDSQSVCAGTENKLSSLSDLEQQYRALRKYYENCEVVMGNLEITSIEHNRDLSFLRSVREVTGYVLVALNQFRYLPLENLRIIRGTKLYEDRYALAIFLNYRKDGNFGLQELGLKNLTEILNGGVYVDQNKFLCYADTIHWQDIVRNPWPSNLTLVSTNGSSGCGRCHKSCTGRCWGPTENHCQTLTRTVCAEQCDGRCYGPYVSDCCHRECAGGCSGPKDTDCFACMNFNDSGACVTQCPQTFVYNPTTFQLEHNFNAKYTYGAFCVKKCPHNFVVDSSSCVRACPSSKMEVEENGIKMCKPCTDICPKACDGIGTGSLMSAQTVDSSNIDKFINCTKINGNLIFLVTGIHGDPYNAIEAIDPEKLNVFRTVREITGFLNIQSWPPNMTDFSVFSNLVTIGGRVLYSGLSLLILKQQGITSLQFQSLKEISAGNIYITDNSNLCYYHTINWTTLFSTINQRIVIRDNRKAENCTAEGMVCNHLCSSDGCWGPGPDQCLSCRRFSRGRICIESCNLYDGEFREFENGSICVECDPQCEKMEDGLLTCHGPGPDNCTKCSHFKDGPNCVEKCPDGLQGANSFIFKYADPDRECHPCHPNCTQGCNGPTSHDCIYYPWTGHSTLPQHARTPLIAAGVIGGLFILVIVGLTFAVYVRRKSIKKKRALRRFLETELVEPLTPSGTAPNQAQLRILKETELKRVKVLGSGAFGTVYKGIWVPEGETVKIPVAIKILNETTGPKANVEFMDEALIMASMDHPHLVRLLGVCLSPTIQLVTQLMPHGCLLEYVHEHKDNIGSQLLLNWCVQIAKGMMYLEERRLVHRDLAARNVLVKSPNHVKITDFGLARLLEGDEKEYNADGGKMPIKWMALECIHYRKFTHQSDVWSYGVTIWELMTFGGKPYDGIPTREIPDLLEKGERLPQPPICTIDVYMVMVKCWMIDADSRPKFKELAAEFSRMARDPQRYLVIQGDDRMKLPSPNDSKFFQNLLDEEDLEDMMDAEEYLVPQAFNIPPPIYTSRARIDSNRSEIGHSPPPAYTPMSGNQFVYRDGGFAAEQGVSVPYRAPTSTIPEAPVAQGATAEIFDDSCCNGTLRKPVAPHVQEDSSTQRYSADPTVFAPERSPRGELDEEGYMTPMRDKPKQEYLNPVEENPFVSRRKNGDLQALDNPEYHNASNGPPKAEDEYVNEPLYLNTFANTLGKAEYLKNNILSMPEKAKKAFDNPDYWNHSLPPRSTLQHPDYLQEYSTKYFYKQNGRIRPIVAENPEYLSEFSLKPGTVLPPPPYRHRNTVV

clearance [2]: 3.7 mL/min/kg
solubility [3]: < 1 µg/mL
solubility [5]: 6 µg/mL (≈ 11.9 µM)
bioavailability [6]: 100%
IC50 [8]: 3.19 µM
IC50 [9]: 110 nM
Cmax [10]: 2000 nM
clearance [11]: 2.1 mL/min/kg
IC50 [12]: 50 nM
AUC(0-t) at 24 h [13]: 80 µM·h
half-life [14]: 636 min
IC50 (Cytochrome P450 2B6): > 40 µM
half-life [15]: 240 min
Vd [16]: 2.6 L/kg
Tmax [18]: 3 h
Tmax [19]: 2.7 h
fraction unbound [22]: 0.006
clearance [23]: 4.9 mL/min/kg
Cmax [24]: 4.8 µM
IC50 [25]: 96 nM
IC50 (Cytochrome P450 2D6): > 40 µM
bioavailability [28]: 100%
AUC [29]: 32 µM·h
IC50 [30]: 370 nM
Cmax [31]: 3.8 µM
half-life [34]: 306 min
IC50 [35]: 20 nM
IC50 [36]: 160 nM
half-life [37]: 624 min
SMILES: Cc1c(-c2ccc(C(N)=O)c3[nH]c4cc(C(C)(C)O)ccc4c23)cccc1-n1cnc2ccccc2c1=O
Activity (Mus musculus [1]): Active
Activity (Mus musculus [4]): Dose-dependent effect
Activity (Mus musculus [7]): Active
Activity (Mus musculus [17]): Active
Activity (Mus musculus [20]): Dose-dependent effect
Activity (Mus musculus [21]): Active
Activity (Mus musculus [26]): Dose-dependent effect
Activity (Mus musculus [27]): Dose-dependent effect
Activity (Mus musculus [32]): Active
Activity (Mus musculus [33]): Dose-dependent effect
